Screens deposited in PubChem by several laboratories.
C8 TRAIL sens: sensitizes caspase-8 expressing cells to TRAIL | NB7+C8 cells + TRAIL, ATPlite viability luminescence | inhibition (viability loss, TRAIL sensitization), % at 10 µM | 360,000 compounds, 1% hits;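 active = compounds causing at least 50% loss of cell viability in the single-dose screen, relative to plate controls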
PPC-1+TRAIL kill: compounds killing PPC-1 cancer cells with TRAIL present (potentiator screen, no TRAIL-free arm); PPC-1 cells + TRAIL, ATPLite viability luminescence; cell killing (% activity), % at 4 µM or 5 µM; 220,000 compounds, 0.41% hits;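 active = cell killing above 50% in the first pass at 4 µM, then a duplicate retest at 5 µM averaging 50% or more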;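 note: plate controls were cells with TRAIL plus DMSO for no effect and medium-only wells lacking cells for full effect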
STAT1 inh: inhibitors of IFN-gamma induced STAT1 signaling; 200,000 compounds, 0.35% hits; inhibition, % at 5.5 µM; NIH 3T3 STAT1-luciferase reporter, luminescence; AID 920;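 active = inhibition above a set limit, the mean inhibition across all tested compounds plus 3 SD, cut at about 34% in these data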;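 note: 0% = IFN-gamma with DMSO and 100% = IFN-gamma with 300 µM nifuroxazide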
STAT3 blocker: inhibitors of IL-6 induced STAT3 signaling. AID 862. inhibition, % at 5.5 µM. U3A cells, IL-6 STAT3-luciferase reporter, luminescence; host cell line lacks STAT1. 190,000 compounds, 0.89% hits;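 active = inhibition above the mean inhibition across all screened compounds plus 3 SD, cut at about 44% in these data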;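 note: 0% = DMSO only wells and 100% = 100 µM nifuroxazide control wells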
STAT3 activator: increases IL-6 driven STAT3 reporter signal. U3A cells, IL-6 STAT3-luciferase reporter, luminescence; 100% = signal with IL-6 EC80 alone. activation (% of control), % at 5.6 µM. 190,000 compounds, 0.91% hits;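 active = activation above the screen-wide mean of compound activation plus 3 SD, cut at about 130% in these data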;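 note: 0% = background luminescence of wells with medium and substrate only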
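Material: STAT3-luciferase reporter U3A cells; Probe or stimulus: IL-6 (33 ng/mL); Incubation: compound pre-incubation 1 h before IL-6, then 6 h stimulation at 37 °C; Technique: luminescence from STAT3-driven luciferase reporter; Evaluation: % activation versus median of IL-6-stimulated wells; Controls: IL-6-only high control.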
* marks the source's active call; other numbers are inactive results; . = no result given. Compounds with a hit are over-represented: about 1.8% of the library has one in this group of screens.

SMILES	C8 TRAIL sens	PPC-1+TRAIL kill	STAT1 inh	STAT3 blocker	STAT3 activator
O=C(Cn1cc(COc2ccc(Cl)c(Cl)c2)nn1)NS(=O)(=O)c1ccccc1OC(F)(F)F	2.2	.	.	.	.
COc1ccccc1N/N=C/c1ccc2c(c1)OCO2	3.0	0.6	50.7*	71.6*	39.5
COc1cccc(/C=C2\CCC(C3CCCC3)C2=O)c1OC (stereo not given)	49.4*	.	.	.	.
Cc1cc(NC(=O)C2CCCC2)nc2c1c(=O)oc1ccccc12	70.6*	-12.0	-6.2	10.8	91.9
COc1ccc(-c2cc3ccc(OC)cc3cn2)cc1	76.7*	.	.	.	.
CCN1CCN(CCCNC(=O)c2ccc(/C=C3/Oc4ccccc4N(Cc4cccc(C)c4)C3=O)cc2)CC1	55.0*	.	.	.	.
CCC(CN(C)C)Oc1cc(NCc2ccccc2)c2ncn(C(C)C)c2c1 (stereo not given)	58.3*	.	.	.	.
N#C/C(=C\c1ccccc1)C(=O)N(c1ccccn1)C1CCCCC1	-13.1	59.1*	7.5	-4.2	105.8
CC(C)C(NC(=O)c1c(F)cccc1F)C(=O)N1CCN(S(=O)(=O)/C=C/c2ccccc2)CC1 (stereo not given)	-11.7	.	.	.	.
Cc1ccc2nc(-c3ccc(NC(=O)C(C)Sc4nncs4)cc3)sc2c1 (stereo not given)	51.5*	.	.	.	.
C/C(=N\NC(=O)c1ccc(O)cc1)c1cccc(NC(=O)c2ccc(Cl)cc2)c1	65.8*	.	.	.	.
Cc1ccc(SCC(=O)OCC(=O)N(CCC#N)c2ccccc2)cc1C	1.0	.	.	.	.
O=C(N=Nc1c(O)[nH]c2ccccc12)c1cc(NS(=O)(=O)c2cccs2)cc(NS(=O)(=O)c2cccs2)c1	-3.3	0.6	-5.3	-21.7	125.2
Fc1cccc(C2NN=C(c3ccccc3)S2)c1 (stereo not given)	55.0*	27.3	-71.1	39.5	66.1
O=C(N/N=C/c1ccc(O)c2ncccc12)c1cccc(Br)c1	55.5*	19.2	-10.6	25.6	83.4
O=C(O)CCCC(=O)N1CCc2cc(S(=O)(=O)N3CCc4ccccc43)ccc21	6.9	7.8	5.3	-22.1	122.1
Cc1cc2nc3ccc(N(C)C)cc3nc2cc1N	51.5*	.	.	.	.
CCN1CCN(C(c2cccnc2)c2c(NC(=O)c3ccco3)sc(C)c2C)CC1 (stereo not given)	1.6	.	.	.	.
CCC(=O)N[C@H]1CC[C@@H](CCn2cc(C3CC3)nn2)O[C@@H]1CO	2.2	.	.	.	.
N#CC(C#N)=C(Nc1ccc(F)cc1)SCc1cccc(F)c1	45.8	23.6	48.8*	58.8*	51.8
[O-][N+]1=c2ccc(Nc3ccccc3)cc2=NC12CCCCC2	69.5*	11.2	-37.3	-4.2	106.3
COc1ccc(-c2nn(-c3ccccc3)cc2/C=N/NC(=O)c2ccc(Br)o2)cc1	69.3*	15.3	0.1	45.1*	69.4
CCOC(=O)c1sc(NC(=O)c2cc(-c3ccccc3C)nc3ccccc23)c(C#N)c1C	61.1*	22.0	8.3	-2.1	104.8
COc1ccc2nc(NNC(=O)c3cc(=O)c4ccccc4o3)sc2c1	48.0*	15.5	-14.9	.	.
NC(=O)c1ccc2nc(NC(=O)c3ccc(N)cc3)sc2c1	39.1	27.5	-45.4	17.2	88.0
SMILES	C8 TRAIL sens	PPC-1+TRAIL kill	STAT1 inh	STAT3 blocker	STAT3 activator
COc1ccc(NC(=O)C[C@H]2C(=O)N(C3CCCCC3)C[C@@H]2C)cc1	-4.3	.	.	.	.
Cc1ccc(S(=O)(=O)N2C[C@H]3[C@H]4C(=O)N(c5ccccc5)C(=O)[C@H]4CC(=O)[C@H]3[C@@H]2c2cccc3ccccc23)cc1	-7.2	.	.	.	.
C=C1C(=O)C=C2CN(C(=O)c3ccccc3)[C@@](Cc3ccc(F)cc3)(C(=O)OC)[C@@H]12	72.5*	13.4	14.4	-16.0	111.0
CC(C)c1nnc(NC(=O)c2nc(S(=O)(=O)Cc3ccccc3)ncc2Cl)s1	94.2*	.	.	.	.
O=[N+]([O-])c1ccc(S(=O)(=O)Nc2cccc(-c3ccc(N4CCOCC4)nn3)c2)cc1	50.7*	.	.	.	.
CCOc1ccccc1NC(=O)CCn1ccnc1	-6.8	.	.	.	.
CC(O)CC(=O)OC[C@]12CC[C@H]3[C@@](C)(CC[C@H]4C(C)(C)CCC[C@]34C)[C@@H]1CC(C1=CC(=O)OC1O)O2 (stereo not given in full)	86.2*	.	.	.	.
CCNC(=O)OCCC12CC3CC(CC(C3)C1)C2	0.1	21.4	-9.8	-8.0	105.4
Cc1ccc(C(=O)Nc2ccc3c(c2)OCO3)cc1	73.5*	72.4*	20.0	32.3	72.5
CCc1ccc2nc(N(CCCN(C)C)C(=O)c3ccc(C(=O)c4ccccc4)cc3)sc2c1	62.3*	.	.	.	.
CS(=O)(=O)N1N=C(c2cccs2)CC1c1ccccc1O (stereo not given)	-5.5	-3.7	-2.4	0.5	101.5
O=C(Nc1ccccc1C(=O)N/N=C/c1ccc(O)cc1)c1ccccc1	78.7*	29.4	.	.	.
Cc1noc(/C=C/Nc2ccc(F)cc2F)c1[N+](=O)[O-]	2.6	3.4	-50.4	24.0	85.3
COc1ccc(C(=O)Nc2ccccc2C(=O)Nc2ccc(C(=O)O)cc2)cc1	46.6	.	.	.	.
Cc1cc(C)c(S(=O)(=O)NCCc2ccncc2)c(C)c1	5.7	.	.	.	.
Cc1ccc(NC(=O)c2sc3nc(CCl)[nH]c(=O)c3c2C)c(C)c1	54.5*	23.9	-31.5	-6.8	106.8
CCc1nc2ccc(C(=O)NCc3cccs3)cn2c1N(CC)Cc1cccc(Br)c1	18.3	.	.	.	.
COc1ccc(Cn2c(SCc3ccccc3C)nc3cc(OC)c(OC)cc3c2=N)cc1	86.1*	8.0	-1.8	5.4	100.5
Cc1cc(N/N=C/c2ccccc2Cl)nc(NCc2ccccc2)n1	57.3*	45.6	0.1	4.6	92.1
CS(=O)(=O)c1nc(-c2ccc(Br)cc2)cc(-c2ccccc2)c1C#N	88.4*	31.4	-2.7	2.3	99.4
Cc1ccc(C2=NNC(C(O)C(O)C(O)C(C)O)S2)cc1 (stereo not given)	8.0	23.4	-22.8	-4.4	101.1
O=[N+]([O-])c1ccc(-c2nc(C(Cl)Cl)c3ccccc3n2)cc1	59.9*	12.3	.	.	.
Fc1cccc(/C=N/Nc2nncc3ccccc23)c1	84.2*	.	.	.	.
C/C(=N\NC(=O)c1ccccc1F)c1cccc(NC(=O)c2ccc(C)cc2)c1	59.3*	.	.	.	.
O=C(Nc1ccc(Cl)cn1)c1ccc2c(Cl)c3c(nc2c1)CCC3	56.7*	47.0	.	.	.
SMILES	C8 TRAIL sens	PPC-1+TRAIL kill	STAT1 inh	STAT3 blocker	STAT3 activator
CC(C)(C)c1ccc(C(=O)Nc2cccc(-n3cnnn3)c2)cc1	71.1*	.	.	.	.
Cc1ccnc(NC(=O)c2ccc(S(=O)(=O)N3CCCCCC3)cc2)c1	3.8	.	.	.	.
O=C(Nc1nc2ccc(Cl)cc2s1)c1ccco1	40.4	7.7	-17.7	35.4	69.0
CCc1nc2ccc(C(=O)N3CCN(C(=O)c4ccco4)CC3)cn2c1N(C)C(=O)COc1ccccc1	-12.5	.	.	.	.
Cc1ccc(N/C(N)=N/c2nc(CSc3nnc(C)s3)cc(=O)[nH]2)c(C)c1	-22.3	6.8	4.8	-24.7	135.3*
Cc1cccc(N2CCN(C(=S)Nc3ccc4nc(N5CCN(C)CC5)cc(C)c4c3)CC2C)c1 (stereo not given)	66.8*	24.7	-3.7	3.9	98.8
Cc1ccc(C(=O)/C=C2\NCCNC2=O)cc1	29.6	30.8	-33.3	11.1	93.2
O=C(C[C@@H]1C/C=C\CCC(=O)O[C@H](c2ccccc2)CNC1=O)N[C@H](CO)Cc1ccccc1	-7.0	.	.	.	.
COc1ccc(Cl)c(-c2cc(C(=O)Nc3ccc(F)cc3)[nH]n2)c1	20.3	.	.	.	.
